Experimental data as given in ChEMBL document CHEMBL2040715, “Discovery of a Potent HIV Integrase Inhibitor that Leads to a Prodrug with Significant anti-HIV Activity” (ACS Med Chem Lett, 2011).

Columns and labels:
[1] = target: T1, UDP-glucuronosyltransferase 1A6 (Homo sapiens, UniProt P19224); test: Activity at UGT1A6 in human liver microsomes at 50 uM incubated for 3 mins prior to NADPH-addition measured up to 120 mins by HPLC/UV analysis; type: ADME, Microsome
T1 sequence (P19224 whole entry): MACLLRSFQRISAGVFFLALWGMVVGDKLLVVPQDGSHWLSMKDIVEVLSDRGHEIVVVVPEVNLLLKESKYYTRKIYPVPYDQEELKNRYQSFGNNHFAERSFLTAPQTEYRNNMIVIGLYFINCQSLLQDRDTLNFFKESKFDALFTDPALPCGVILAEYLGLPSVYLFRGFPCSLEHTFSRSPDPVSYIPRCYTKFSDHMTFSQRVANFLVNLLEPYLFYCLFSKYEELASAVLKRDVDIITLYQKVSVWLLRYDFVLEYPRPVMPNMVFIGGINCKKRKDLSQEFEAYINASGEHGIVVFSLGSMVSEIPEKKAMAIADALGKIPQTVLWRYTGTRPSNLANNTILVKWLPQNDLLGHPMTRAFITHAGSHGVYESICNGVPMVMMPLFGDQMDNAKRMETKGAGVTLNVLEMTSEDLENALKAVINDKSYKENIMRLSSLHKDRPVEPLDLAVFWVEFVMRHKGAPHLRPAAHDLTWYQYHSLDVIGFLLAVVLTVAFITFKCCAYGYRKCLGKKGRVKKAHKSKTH

[2] = target: Cytochrome P450 2D6 (Homo sapiens, UniProt P10635); test: Inhibition of CYP2D6 in human liver microsomes using dextromethorphan as substrate incubated for 3 mins prior to NAPDH-addition measured after 60 mins by RP-HPLC analysis
[3] = target: T2, UDP-glucuronosyltransferase 1A9 (Homo sapiens, UniProt O60656); test: Activity at UGT1A9 in human liver microsomes at 50 uM incubated for 3 mins prior to NADPH-addition measured up to 120 mins by HPLC/UV analysis; type: ADME, Microsome
T2 sequence (O60656 whole entry): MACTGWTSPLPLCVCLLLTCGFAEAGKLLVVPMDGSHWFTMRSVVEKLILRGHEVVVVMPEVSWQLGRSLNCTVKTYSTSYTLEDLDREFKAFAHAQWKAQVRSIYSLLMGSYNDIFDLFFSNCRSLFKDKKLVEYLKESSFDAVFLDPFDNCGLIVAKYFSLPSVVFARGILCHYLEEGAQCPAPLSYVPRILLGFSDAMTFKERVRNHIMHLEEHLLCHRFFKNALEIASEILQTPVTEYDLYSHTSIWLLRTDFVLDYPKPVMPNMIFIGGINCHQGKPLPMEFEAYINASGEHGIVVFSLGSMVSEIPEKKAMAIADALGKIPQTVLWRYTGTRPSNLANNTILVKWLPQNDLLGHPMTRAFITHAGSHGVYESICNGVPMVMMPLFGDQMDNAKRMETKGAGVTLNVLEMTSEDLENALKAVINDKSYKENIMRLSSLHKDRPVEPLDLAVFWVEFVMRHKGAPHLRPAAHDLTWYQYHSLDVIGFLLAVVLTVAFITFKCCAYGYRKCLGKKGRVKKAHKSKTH

[4] = target: T3, Cytochrome P450 2C8 (Homo sapiens, UniProt P10632); test: Activation of CYP2C8 in human liver microsomes incubated for 3 mins prior to NAPDH-addition measured after 30 mins by RP-HPLC analysis; type: ADME, Microsome; conditions: 0.5 h
T3 sequence (P10632 whole entry): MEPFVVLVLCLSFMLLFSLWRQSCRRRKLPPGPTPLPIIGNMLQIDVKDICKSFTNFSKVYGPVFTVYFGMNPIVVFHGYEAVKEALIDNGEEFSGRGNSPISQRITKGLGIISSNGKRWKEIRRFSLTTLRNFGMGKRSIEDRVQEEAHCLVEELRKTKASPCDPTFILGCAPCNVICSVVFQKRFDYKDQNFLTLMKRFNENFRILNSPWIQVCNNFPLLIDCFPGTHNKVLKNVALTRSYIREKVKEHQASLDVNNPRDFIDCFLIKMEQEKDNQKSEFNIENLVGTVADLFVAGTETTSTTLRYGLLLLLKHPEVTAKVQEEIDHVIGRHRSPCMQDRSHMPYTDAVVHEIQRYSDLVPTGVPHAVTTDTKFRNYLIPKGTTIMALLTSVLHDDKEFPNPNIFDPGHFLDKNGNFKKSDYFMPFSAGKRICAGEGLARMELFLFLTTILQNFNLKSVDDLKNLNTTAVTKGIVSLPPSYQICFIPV

[5] = target: T4, Cytochrome P450 3A4 (Homo sapiens, UniProt P08684); test: Inhibition of CYP3A4 in human liver microsomes using triazolam as substrate incubated for 3 mins prior to NAPDH-addition measured after 30 mins by RP-HPLC analysis; type: ADME, Microsome
Procedure, shortened: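 For CYP3A4 with triazolam as substrate (50 mM stock; 200 μM listed), pooled human liver microsomes were used at 0.4 mg/mL protein. Incubation was 30 min with varying inhibitor concentrations, and IC50 came from kinetic analysis.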

[6] = system: Liver microsomes; test: Half life in human liver microsomes at 200 uM incubated for 3 mins prior to NADPH-addition by RP-HPLC analysis; type: ADME, Microsome; conditions: 0.05 h
Procedure, shortened: (§1)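 Pooled human liver microsomes were preincubated with test compound, and the reaction was started with NADPH at 37 °C. Samples were taken at several times up to 3 h and quenched with cold acetonitrile. Precipitated protein was removed by centrifugation, then HPLC with UV detection measured parent remaining, from which the in vitro half-life was derived.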

[7] = Metabolic stability in human liver microsomes assessed as compound remaining at 200 uM incubated for 3 mins prior to NADPH-addition measured after 3 hrs by RP-HPLC analysis; type: ADME, Microsome; conditions: read-out: Stability; procedure, shortened: as §1
[8] = target: T4, Cytochrome P450 3A4; test: Inhibition of CYP3A4 in human liver microsomes using testosterone as substrate incubated for 3 mins prior to NAPDH-addition measured after 30 mins by RP-HPLC analysis; type: ADME, Microsome
Procedure, shortened: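 CYP3A4 inhibition used pooled human liver microsomes at 0.3 mg/mL protein with testosterone as substrate (50 mM stock; 100 μM listed). Incubation ran 30 min across varying inhibitor concentrations, and kinetic analysis gave the IC50.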

T4 sequence (P08684 whole entry): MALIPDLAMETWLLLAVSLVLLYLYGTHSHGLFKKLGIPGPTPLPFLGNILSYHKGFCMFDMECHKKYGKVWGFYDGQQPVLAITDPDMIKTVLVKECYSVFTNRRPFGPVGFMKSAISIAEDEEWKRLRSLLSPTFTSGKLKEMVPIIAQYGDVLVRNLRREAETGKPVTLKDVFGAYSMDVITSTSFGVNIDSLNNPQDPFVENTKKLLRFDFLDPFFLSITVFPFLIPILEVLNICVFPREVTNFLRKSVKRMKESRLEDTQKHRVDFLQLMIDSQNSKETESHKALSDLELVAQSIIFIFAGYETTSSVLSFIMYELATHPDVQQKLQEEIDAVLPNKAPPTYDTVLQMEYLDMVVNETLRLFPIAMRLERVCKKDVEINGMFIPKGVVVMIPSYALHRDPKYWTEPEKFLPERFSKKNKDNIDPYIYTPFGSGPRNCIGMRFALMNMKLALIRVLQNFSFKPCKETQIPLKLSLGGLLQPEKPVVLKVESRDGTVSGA
Cytochrome P450 2D6, sequence (P10635 whole entry): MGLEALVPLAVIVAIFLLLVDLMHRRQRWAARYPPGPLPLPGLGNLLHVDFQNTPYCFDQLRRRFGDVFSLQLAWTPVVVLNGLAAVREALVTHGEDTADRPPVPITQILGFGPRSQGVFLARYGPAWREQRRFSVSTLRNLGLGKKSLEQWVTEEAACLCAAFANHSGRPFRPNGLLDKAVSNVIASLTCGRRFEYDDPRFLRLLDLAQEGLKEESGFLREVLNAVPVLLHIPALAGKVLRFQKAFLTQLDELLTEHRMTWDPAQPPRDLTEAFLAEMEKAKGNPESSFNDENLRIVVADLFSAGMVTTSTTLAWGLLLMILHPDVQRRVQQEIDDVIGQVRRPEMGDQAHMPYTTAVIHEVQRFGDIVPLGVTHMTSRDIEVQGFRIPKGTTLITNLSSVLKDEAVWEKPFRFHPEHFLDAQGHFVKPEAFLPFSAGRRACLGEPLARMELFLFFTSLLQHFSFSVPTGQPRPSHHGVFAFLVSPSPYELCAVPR

SMILES: O=C(O)/C(O)=C/C(=O)c1cc(Cc2ccc(F)cc2F)cn(Cc2ccccc2F)c1=O
- Activity [1]: Not Active
- IC50 [2]: > 200 µM
- Activity [3]: Not Active
- Activity [4]: Not Active
- IC50 [5]: > 200 µM
- t1/2 [6]: > 3 h
- remaining at 3 h, 200 µM [7]: 80%
- IC50 [8]: > 200 µM
